Data reported in ChEMBL document CHEMBL4477178, “Biflorin, Isolated from the Flower Buds of Syzygium aromaticum L., Suppresses LPS-Induced Inflammatory Mediators via STAT1 Inactivation in Macrophages and Protects Mice from Endotoxin Shock” (J Nat Prod, 2016).
The source made the active and inactive calls. The rule behind the calls is not given here.

Columns and labels:
[1] = biological target: T1, Signal transducer and activator of transcription 1 (Mus musculus) (UniProt P42225); assay: Inhibition of LPS-induced STAT1 phosphorylation at Y701 in C57BL/6 mouse peritoneal macrophages at 15 to 60 uM preincubated for 1 hr followed by LPS challenge for 120 mins by Western blot analysis
T1 sequence (whole entry): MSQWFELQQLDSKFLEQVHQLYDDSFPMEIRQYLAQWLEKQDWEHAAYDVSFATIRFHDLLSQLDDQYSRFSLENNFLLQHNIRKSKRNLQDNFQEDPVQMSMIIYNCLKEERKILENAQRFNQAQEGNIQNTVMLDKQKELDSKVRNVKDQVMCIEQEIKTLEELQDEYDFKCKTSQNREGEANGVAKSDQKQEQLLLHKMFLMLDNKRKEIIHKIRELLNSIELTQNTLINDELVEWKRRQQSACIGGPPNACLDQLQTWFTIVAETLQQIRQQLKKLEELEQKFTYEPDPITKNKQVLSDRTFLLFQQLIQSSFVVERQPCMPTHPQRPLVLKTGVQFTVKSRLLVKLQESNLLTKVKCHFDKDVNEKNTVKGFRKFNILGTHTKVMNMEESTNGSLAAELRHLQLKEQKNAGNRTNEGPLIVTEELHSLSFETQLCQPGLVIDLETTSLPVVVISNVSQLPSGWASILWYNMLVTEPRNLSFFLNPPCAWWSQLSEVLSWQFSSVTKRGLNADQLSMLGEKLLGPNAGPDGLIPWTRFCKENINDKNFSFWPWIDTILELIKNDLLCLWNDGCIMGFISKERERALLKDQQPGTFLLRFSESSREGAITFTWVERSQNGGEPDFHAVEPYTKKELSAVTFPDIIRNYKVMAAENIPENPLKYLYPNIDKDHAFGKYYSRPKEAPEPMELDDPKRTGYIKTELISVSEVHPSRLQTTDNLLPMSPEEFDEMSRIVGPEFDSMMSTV
Outline: (§1)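 Thioglycolate-elicited C57BL/6 peritoneal macrophages pretreated 1 h at 15, 30 or 60 μM, then LPS 10 μg/mL: 120 min for p-STAT1 Y701, 30 min for p-STAT1 S727, 60 min for p-STAT3 Y705. Western blot with phospho-specific and total STAT antibodies, β-actin control; three independent experiments.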

RAW264.7 [2] = assay: Antiinflammatory activity in mouse RAW264.7 cells assessed as inhibition of LPS-induced COX-2 mRNA expression at 60 uM after 2 to 12 hrs by qRT-PCR method; assay type: functional, cell-based
Outline: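 RAW 264.7 stimulated with LPS 10 ng/mL with or without 60 μM for 2, 4, 6 and 12 h. Total RNA (1 μg) reverse-transcribed with MuLV RT and random primer; SYBR green real-time qPCR with gene-specific primers, triplicate Ct normalized to β-actin. Mean ± SD, three independent experiments.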

[3] = biological target: T1, Signal transducer and activator of transcription 1 (Mus musculus); assay: Inhibition of LPS-induced STAT1 phosphorylation at S727 in C57BL/6 mouse peritoneal macrophages at 15 to 60 uM preincubated for 1 hr followed by LPS challenge for 30 mins by Western blot analysis; outline: as §1
RAW264.7 [4] = assay: Antiinflammatory activity in mouse RAW264.7 cells assessed as inhibition of LPS-induced PGE2 production preincubated for 1 hr followed by LPS challenge for 24 hrs by ELISA method; assay type: functional, cell-based
Outline: (§2)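 RAW 264.7 cells in DMEM with 10% FBS, plated at 2 × 10^5 cells/mL and incubated overnight. Pretreated with compound (15, 30 or 60 μM) for 1 h, then LPS 10 ng/mL for 24 h. PGE2 measured by competitive colorimetric ELISA, TNF-α and IL-6 by ELISA, in diluted medium. NS-398 3 μM as positive control for PGE2. Mean ± SD, three independent experiments; IC50 given for PGE2.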

[5] = biological target: T1, Signal transducer and activator of transcription 1 (Mus musculus); assay: Inhibition of LPS-induced STAT1 phosphorylation at Y701 in mouse RAW264.7 cells at 15 to 60 uM preincubated for 1 hr followed by LPS challenge for 120 mins by Western blot analysis; assay type: cell-based
Outline: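 RAW 264.7 pretreated 1 h at 15, 30 or 60 μM, then LPS 10 ng/mL: 120 min for p-STAT1 Y701, 15 min for p-STAT1 S727, 120 min for p-STAT3 Y705. Western blot with phospho-specific and total STAT1/STAT3 antibodies, β-actin control; three independent experiments.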

Peritoneal macrophage = assay: Antiinflammatory activity in C57BL/6 mouse peritoneal macrophages assessed as inhibition of LPS-induced TNF-alpha production at 60 uM preincubated for 1 hr followed by LPS challenge for 48 hrs by ELISA method; assay type: functional; settings: C57BL/6, Peritoneal macrophage
Rattus norvegicus [6] = assay: Antiinflammatory activity in Sprague-Dawley rat assessed as inhibition of croton oil-induced ear edema at 10 mg/kg, ip administered 1 hr before croton oil challenge measured after 3 hrs post challenge relative to control; assay type: functional
Outline: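 Male SD rats given compound i.p. (5, 10 or 15 mg/kg) 1 h before topical croton oil (5% in 100 μL acetone) on the inner right ear; the left ear received acetone alone. After 3 h, rats were killed and 6 mm ear punches were taken and measured for thickness. Inhibition calculated relative to the croton-oil-only group; seven rats per group.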

RAW264.7 [7] = assay: Antiinflammatory activity in mouse RAW264.7 cells assessed as inhibition of LPS-induced TNF-alpha production at 60 uM preincubated for 1 hr followed by LPS challenge for 24 hrs by ELISA method; assay type: functional; outline: as §2
RAW264.7 [8] = assay: Antiinflammatory activity in mouse RAW264.7 cell lysate assessed as inhibition of LPS-induced COX-2 expression preincubated for 1 hr followed by LPS challenge for 24 hrs by Western blot analysis; assay type: functional, cell-based
Outline: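 RAW 264.7 (DMEM, 10% FBS, 37 °C, 5% CO2) pretreated 1 h at 15, 30 or 60 μM, then LPS 10 ng/mL for 24 h. Lysates run on 10–12% SDS-PAGE, blotted to PVDF, probed with iNOS or COX-2 antibody (1:1000, overnight 4 °C), HRP secondary, ECL; densitometry vs β-actin. Mean ± SD of three independent experiments.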

Mus musculus = assay: Protection against LPS-induced mortality in C57BL/6 mouse assessed as lethality level at 5 to 10 mg/kg, ip pretreated for 1 hr followed by LPS challenge measured every 12 hrs for 96 hrs post challenge; assay type: functional
Outline: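 Male C57BL/6 mice (6 weeks) given compound i.p. (5 or 10 mg/kg) or vehicle 1 h before i.p. LPS (Salmonella enterica, 25 mg/kg). Water only for 12 h beforehand. Survival checked every 12 h for 96 h; n = 5 per group.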

Rattus norvegicus [9] = assay: Antiinflammatory activity in Sprague-Dawley rat assessed as reduction in carrageenan induced paw edema at 15 mg/kg, ip administered 1 hr before carrageenan challenge measured at 3 hrs post challenge relative to control; assay type: functional
Outline: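 SD rats given compound i.p. (5, 10 or 15 mg/kg) 1 h before subplantar injection of 1% carrageenan in saline (0.1 mL) into the right hind paw. Paw volume measured by plethysmometer at 1, 3 and 5 h. Edema compared with the carrageenan-only group; seven rats per group.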

## Cc1cc(=O)c2c(O)c([C@@H]3O[C@H](CO)[C@@H](O)[C@H](O)[C@H]3O)c(O)cc2o1 [BIFLORIN]
[1]
  inhibition: Active
RAW264.7 [2]
  inhibition: Active
[3]
  inhibition: Active
RAW264.7 [4]
  IC50: 37.1 µM
[5]
  inhibition: Active
Peritoneal macrophage
  inhibition at 60 µM: 77.5%
Rattus norvegicus [6]
  inhibition in vivo at 10 mg/kg: 44.5%
RAW264.7 [7]
  inhibition at 60 µM: 75%
RAW264.7 [8]
  inhibition: Dose-dependent effect
Mus musculus
  mortality: 40 - 60%
Rattus norvegicus [9]
  inhibition in vivo at 15 mg/kg: 60%
